# Assay outcomes deposited in PubChem BioAssay by The Scripps Research Institute Molecular Screening Center.
# VIM-2 inhibitor – blocks Pseudomonas aeruginosa VIM-2 metallo-beta-lactamase | hit rate 0.89% among 290,000 | purified VIM-2, nitrocefin hydrolysis, epi-absorbance fluorescence | inhibition, % at 5.6 µM;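 active means inhibition above the mean of all tested compounds plus 3 SD, cutoff set per screening run, cut at about 7.5% in these data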;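 further: red hydrolysis product quenches plate fluorescence so inhibitors raise well fluorescence; 0% = enzyme with DMSO and 100% = DMSO without enzyme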
# PfM18AAP inh – PfM18AAP enzyme inhibition; recombinant PfM18AAP, H-Glu-NHMec fluorogenic cleavage; inhibition, % at 7.35 µM; hit rate 1.2% among 290,000; AID 1822;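 active means inhibition above the campaign mean inhibition over all tested compounds plus 3 SD, cut at about 28% in these data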;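 further: 0% = plate median of test compound wells and 100% = 2 mM ZnCl2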
# CTSL1 counter – blocks F. hepatica cathepsin L1 in PFM18AAP counter-screen; recombinant F. hepatica cathepsin L1, Z-Leu-Arg-MCA fluorescence; inhibition, % at 5.96 µM; hit rate 0.49% among 300,000; AID 1906;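 active means inhibition above the mean of all tested compounds plus 3 SD, set per screening campaign, cut at about 17% in these data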;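 further: 0% = plate median of test compound wells and 100% = 1 µM Z-Phe-Ala-diazomethylketone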
# IMP-1 inhibitor – blocks Pseudomonas aeruginosa IMP-1 metallo-beta-lactamase | AID 1556 | inhibition, % at 5.6 µM | hit rate 0.45% among 290,000 | purified IMP-1, nitrocefin hydrolysis, epi-absorbance fluorescence;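 active means inhibition above the mean plus 3 SD of all compounds in the same screening run, cut at about 4.5% in these data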;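 further: 0% = IMP-1 with DMSO and 100% = DMSO wells lacking enzyme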
#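 Assay system: purified IMP-1; Quantity: IMP-1 0.2 nM before substrate addition; Medium: HEPES buffer pH 7.1 with ZnSO4 and Brij 35; Incubation: 15 min enzyme–compound preincubation, then 25 min nitrocefin reaction, 25 °C; Signal: fluorescence quenching readout, ex 480/em 530 nm; Controls: DMSO with and without IMP-1; Repeats: singlicate testing.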
# Numbers without * were called inactive; x = no result shown. An excerpt weighted towards active compounds, which were near 2.7% of everything screened.
SMILES,VIM-2 inhibitor,PfM18AAP inh,CTSL1 counter,IMP-1 inhibitor
CC(=O)N(Cc1ccco1)c1nc(C(=O)Nc2ccc(Cl)cc2)c(C)s1,-3,-12,3,-2
Cc1ccc(COc2ccccc2C(=S)N2CCCC2)cc1,3,28*,1,1
O=S(=O)(NCCN1CCOCC1)c1cc(Cl)c(Cl)cc1Cl,1,-10,1,-1
Cc1ccc(CNC(=O)Cn2cnc(S(=O)(=O)N3CCC(C)CC3)c2)o1,0,3,1,1
Cn1c(NCc2cccnc2)nc2c1c(=O)n(Cc1ccccc1F)c(=O)n2C,8.3*,-4,-4,-3
Fc1cccc(/C=N/Nc2ncnc3nc[nH]c23)c1,4,30*,4,0
CCCCN(C(=O)COC(=O)CSc1ccc([N+](=O)[O-])cc1)c1c(N)n(CCC)c(=O)[nH]c1=O,x,x,-8,x
CNc1nc(Nc2ccccc2)nc(OCC(F)(F)F)n1,-3,9,1,-2
Cc1ccc(/C=C/C(=O)OC(C)C(=O)Nc2ccc(Cl)cn2)o1 (stereo not given),0,-14,28*,-3
Cc1sc2ncnc(N3CCC(C(=O)Nc4nc(-c5cccs5)cs4)CC3)c2c1C,x,x,9,x
CC(=O)N1CCOc2ccc(S(=O)(=O)Nc3ccc(Cl)cn3)cc21,-2,-3,2,22*
CCOC(=O)c1c(-c2ccc(OC)cc2)csc1/N=C/C1C(=O)CCCC1=O,0,34*,0,0
COC(=O)C1Cc2ccccc2CN1C(=O)CCl (stereo not given),2,-5,48*,0
COc1cc(C2Nc3cccc4cccc(c34)N2)ccc1OC(C)=O,0,-2,-1,1
COc1ccc(C(=O)NC2CC2)cc1OC1CCN(Cc2ccc(F)c(F)c2)CC1,-2,-2,-4,-3
O=C1C(Cl)=C(N2CCCCC2)C(=O)N1c1ccccc1,0,20,54*,-2
CC(C)c1ccc(S(=O)(=O)/N=C2/C=C(Sc3ncn[nH]3)C(=O)c3ccccc32)cc1,4,31*,101*,0
CC(C(=O)O)N1C(=O)C2C3CC(C2C1=O)C1C(c2ccccc2)c2sc(=O)[nH]c2SC31 (stereo not given),1,22,-4,6.5*
Nc1cccc2nsnc12,-2,9,-2,-3
COC(=O)c1c(NC(=O)Cc2ccccc2)sc2c1CC(C)(C)NC2(C)C,0,29*,0,-2
CCOC(=O)c1ccc2c(c1)C1C=CCC1C(C(=O)O)N2 (stereo not given),1,4,8,-2
CCCc1nc2c(=O)n(C)c(=O)nc-2n(C)n1,-1,3,x,0
O=C1C(NS(=O)(=O)c2cccs2)=C(N2CCOCC2)C(=O)c2ccccc21,6,15,1,1
Cc1cc(C(=O)O)ccc1-n1c(C)cc(C=C2C(=O)c3ccccc3C2=O)c1C,2,11,19*,-1
CCOc1cc(/C=C2/C(=O)ON=C2C)ccc1O,-4,25,7,-8
SMILES,VIM-2 inhibitor,PfM18AAP inh,CTSL1 counter,IMP-1 inhibitor
O=C(c1ccc(Cl)cc1)N(Cc1ccco1)C1CCS(=O)(=O)C1 (stereo not given),-2,2,-1,-1
C=CCn1c(SCC(=O)Nc2cccc(S(=O)(=O)N(C)c3ccccc3)c2)nnc1C1CC1,x,x,-2,x
CN(C)c1cccc(NC(=O)CCc2ccccc2)c1,-1,-10,1,-2
Cc1cc(=O)oc2cc(OCC(=O)NCCCn3ccnc3)ccc12,12*,2,2,-3
C[C@H](NC(=O)c1ccccc1Cl)C(=O)OC(C(=O)Nc1cc(C(F)(F)F)ccc1Cl)c1ccccc1 (stereo not given in full),-1,2,3,-5
Cc1ncc([N+](=O)[O-])n1CCOC(=O)c1cc(Cl)cc(Cl)c1N,9.4*,16,8,-2
CCOC(=O)c1cnc2ccc(OCC)cc2c1NCCN1CCOCC1,-2,3,4,-4
COc1ccc(C(=O)N/C(=C\c2ccc(Cl)cc2)C(=O)NCC2CCCO2)cc1 (stereo not given),-3,4,17*,0
Cc1cc(=O)oc2c(C)c(OCC(=O)NCCCN3CCOCC3)ccc12,7.8*,0,-3,-1
Cc1c(C(=O)N2CCN(Cc3ccccc3)CC2)oc2c1C(=O)CC(C)(C)C2,-1,7,7,-2
O=C(CN1CCN(c2cccc(Cl)c2)CC1)NCc1ccccc1,0,-9,24*,2
COc1ccc(C(=O)Nc2ccc(Cn3ccnc3)cc2)cc1OC,8.5*,-8,5,-3
